Bioassay records deposited in PubChem BioAssay by several laboratories.
The list is not random: actives were taken first. Their share in the collection is about 6.7%.
CSC inhib – blocks cancer stem cells. cancer stem cell-like cells viability, luminescence. 1.1% of 300,000 active. inhibition, % at 7.5 µM; in the data active = inhibition above about 75%; inconclusive = no clear call, values can overlap the other calls; tested in HMLE shEcad cells
Beta apoptosis – blocks beta cell apoptosis; INS-1E cytokine-induced death, ATP luminescence, 48 h; percent of positive-control rescue, neutral wells zero; protection from apoptosis, % (no concentration beside the values); 0.8% of 300,000 active; AID 435005;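 active = Every replicate reaches about 75%, or at least half do and their mean reaches it too, limit read from the data; inconclusive = At least half of replicates reach the limit but their mean does not; inactive = Under half of replicates reach the limit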;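 note: 0% = cytokine-treated negative control wells and 100% = positive control rescue; higher means more ATP so stronger rescue from cytokine killing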
T cruzi inh – blocks replication of Trypanosoma cruzi | T. cruzi beta-gal in NIH3T3, luminescence, 90 h | inhibition, % (test concentration not listed) | 1.4% of 300,000 active;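 active = mean inhibition across valid replicates above about 55%, limit read from the data; inconclusive = mean below that limit but half or more replicates reach it; inactive = mean below it, under half of replicates reach it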;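 note: signal also drops with host cell toxicity which is not excluded here; 0% = plate median of DMSO wells and 100% = zero luminescence signal; higher percent means less beta-gal luminescence so fewer parasites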
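Read-out: Parasite load inhibition, % | Test system: Mouse NIH/3T3 fibroblasts infected with β-gal-expressing T. cruzi Tulahuen C4 | Amount: 5,000 cells/well | Medium: DMEM, 2% fetal bovine serum | Signal: GalScreen β-gal luminescence, detergent lysis, 60 min | Timing: 3 h attach, ≥90 h co-culture | Also added: Tulahuen C4 trypomastigotes, 5000/well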
NR3A LBD binder – modulators (binders) of human NR3A ligand-binding domain | NR3A LBD differential scanning fluorimetry, Tm shift; 0% = protein alone, 100% = glycine-bound protein | Tm shift relative to glycine control, % at 25 µM | 2.5% of 340,000 active | AID 1259313;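 active = melting temperature shift of at least 10% of the positive control shift, at one fixed dose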
PREPL inh – inhibits the human prolyl oligopeptidase-like enzyme; recombinant PREPL, fluorescence polarization activity-based probe; inhibition, % at 5.96 µM; 0.68% of 320,000 active; Q4J6C6; in the data active = inhibition above about 43%;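 note: 0% = enzyme with DMSO and 100% = wells lacking enzyme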
Target sequence (Q4J6C6 whole entry, looked up): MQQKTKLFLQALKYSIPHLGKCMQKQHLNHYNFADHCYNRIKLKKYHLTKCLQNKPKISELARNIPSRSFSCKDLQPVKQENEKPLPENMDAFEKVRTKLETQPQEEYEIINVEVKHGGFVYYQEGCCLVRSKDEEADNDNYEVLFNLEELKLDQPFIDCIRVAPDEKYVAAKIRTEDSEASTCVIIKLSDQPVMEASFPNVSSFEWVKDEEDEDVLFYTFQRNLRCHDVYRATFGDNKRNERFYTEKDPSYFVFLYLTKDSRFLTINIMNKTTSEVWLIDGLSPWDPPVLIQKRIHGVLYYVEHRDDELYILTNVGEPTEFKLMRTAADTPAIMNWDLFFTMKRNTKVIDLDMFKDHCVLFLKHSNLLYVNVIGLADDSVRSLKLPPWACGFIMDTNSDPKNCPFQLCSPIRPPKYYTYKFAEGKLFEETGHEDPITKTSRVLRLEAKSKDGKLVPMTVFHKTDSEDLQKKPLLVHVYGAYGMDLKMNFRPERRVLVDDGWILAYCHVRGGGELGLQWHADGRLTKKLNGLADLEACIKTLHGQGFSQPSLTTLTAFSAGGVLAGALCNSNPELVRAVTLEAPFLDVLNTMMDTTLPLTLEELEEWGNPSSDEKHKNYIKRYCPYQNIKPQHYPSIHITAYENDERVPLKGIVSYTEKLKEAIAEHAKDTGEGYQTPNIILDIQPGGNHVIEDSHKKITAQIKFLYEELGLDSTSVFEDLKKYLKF
CHOP inhibitor – blocks CHOP induction under ER stress; 3.8% of 220,000 active; CHO-K1 CHOP-promoter luciferase, tunicamycin-induced, 15-18 h; inhibition, % at 10 µM; AID 2732;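 active = compounds that reduced the stress-induced luciferase reporter signal by more than about 70% of percent inhibition, limit read from the data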;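 note: 0% = tunicamycin plus vehicle and 100% = wells without tunicamycin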
* hit, by the source's call; ? = inconclusive; nt = no result shown; ! = not confirmed by another sample.

SMILES	CSC inhib	Beta apoptosis	T cruzi inh	NR3A LBD binder	PREPL inh	CHOP inhibitor
CCOc1ccc(CSC2=NCCN2)cc1Cl	-10	-16	57*	2	-5	62
c1ccc(CCSc2nccn2-c2ccccc2)cc1	-1	-1	-23	3	-10	40
CC(NC(=O)C1CCC(C)(C(=O)O)C1(C)C)c1ccccc1 (configuration not stated)	-9	-6	-6	1	3	nt
COc1ccc(N2C(=O)C(CC(=O)Nc3ccc(Cl)cc3)N(NC(=O)c3cccc(F)c3)C2=S)cc1 (configuration not stated)	-8	3	-5	16*	4	24
CC1CCc2cc(F)ccc2N1C(=O)CCl (configuration not stated)	nt	nt	nt	1	nt	92*
CCOC(=O)/C=c1\s/c(=C\c2ccc(C)cc2)c(=O)n1CC(=O)NCc1ccco1	7	10	2	2	-10	64
Cc1ccc(Cl)cc1N1CCN(C(=O)Cc2csc(Nc3nc(=S)[nH]c4ccccc34)n2)CC1	10	12	34	-2	-7	84*
COc1ccc(C2CC(C(C)(C)C)=NN2c2ccc(S(N)(=O)=O)cc2)cc1 (configuration not stated)	nt	nt	nt	-5	nt	nt
CCN(C(=O)CN1C(=O)COc2ccc(S(=O)(=O)N3CCCCCC3)cc21)c1cccc(C)c1	-12	3	-1	-6	8	nt
CCCOC(=O)c1ccc(Oc2cn[nH]c2-c2ccc(OCC(=O)NN)cc2O)cc1	20	-7	-6	-7	1	2
O=C1C2ON(c3ccccc3)C(c3ccncc3)C2C(=O)N1c1ccc(Br)cc1 (configuration not stated)	-1	-4	12	2	-9	-9
CCN(CC)c1nc(-c2cccc(OC)c2O)nc2ccccc12	nt	-2	32	2	9	88*
O=C(Nc1ccc(F)c(Cl)c1)C1CC(=O)n2c(nc3ccccc32)N1 (configuration not stated)	-12	-4	-9	1	-14	76*
Cc1nc2c(sc(=S)n2Cc2ccco2)c(=O)n1CC(=O)Nc1ccc(F)cc1	0	5	4	14*	0	nt
CCC(C)(C)NC(=O)C(NS(=O)(=O)c1cccs1)c1ccccc1 (configuration not stated)	5	-1	-2	31*	28	nt
O=C(Cc1ccc(Cl)cc1)NCCc1c[nH]c2ccccc12	0	-3	-3	-3	-2	nt
COc1ccccc1/C=N/NC(=S)NCc1ccco1	12	5	-7	0	11	-27
Cn1nc(C(F)(F)F)c(-c2ccc(Br)cc2)c1NC(=O)Nc1ccc(F)cc1F	62	32	47	9	-30	77*
O=C(NC1CCCN(CCc2ccccc2)C1)C1CCCC1 (configuration not stated)	-1	nt	55*	-1	-14	nt
CS/C(=N\S(=O)(=O)c1cccs1)Nc1ccc(Br)cc1F	-11	7	-22	-4	-9	-3
CC(C)CN(CC(C)C)CC(O)COc1ccccc1Br (configuration not stated)	7	3	-12	-3	5	85*
Cc1cc(NC(=O)c2ccc(Cl)cc2)no1	-6	1	0	3	5	42
Cc1cc(C)c(S(=O)(=O)Nc2ccc3c(c2)CCC3)c(C)c1	46	6	23	-9	-16	84*
Oc1ccc(Br)cc1/C=N/NC(=S)NCCc1ccccc1	105*	13	-25	23*	-5	nt
CCOC(=O)Nc1ccc2c(c1)N(C(=O)CCN1CCOCC1)c1ccccc1S2	8	0	68*!	-5	0	27
SMILES	CSC inhib	Beta apoptosis	T cruzi inh	NR3A LBD binder	PREPL inh	CHOP inhibitor
O=C(NN/C(=N/S(=O)(=O)c1ccc(Cl)cc1)c1ccccc1)c1ccc(O)cc1	7	11	-52	37*	6	-53
O=C1CCc2cc(S(=O)(=O)NC(Cc3ccccc3)C(=O)N3CCN(c4ccccn4)CC3)ccc2N1 (configuration not stated)	nt	4	-4	-1	16	-3
CCCOc1ccc(NC(=O)C2CC(=O)N/C(=N/N=C(C)/C=C/c3ccc(N(C)C)cc3)S2)cc1 (configuration not stated)	24	7	16	-5	22	72*
COc1cc(Cl)cc(C(c2c(C(=O)O)[nH]c3ccccc23)c2c(C(=O)O)[nH]c3ccccc23)c1O	0	nt	9	22*	0	nt
CCCc1ccc(OC(=O)c2cccs2)cc1	nt	-3	4	1	3	0
CN1CCc2nc(SCc3ccc(C(C)(C)C)cc3)c(C#N)cc2C1	45	6	57*	2	-1	29
Nc1sc(-c2ccccc2)cc1C(=O)N/N=C/c1ccc(Cl)cc1	nt	nt	16	13*	33	-13
Cc1[nH]n(-c2ccc(Br)cc2)c(=O)c1/C=N/NC(=O)c1ccccc1	80*	104*	-20	-5	nt	nt
CNc1oc(C)nc1S(=O)(=O)c1ccccc1	nt	-2	-9	15*	6	-16
COc1cccc(-n2c(SCC(=O)Nc3sc4c(c3C(N)=O)CCC4)nc3ccccc3c2=O)c1	-3	-2	59*	-4	-12	27
CC1(C)Cc2c(cnn2-c2ccccc2)C(NC(=O)CCCn2cncn2)C1 (configuration not stated)	3	2	-20	2	nt	nt
CCOc1ccc(CN2CCN(Cc3cccn3-c3cccnc3)CC2CCO)cc1 (configuration not stated)	-18	-6	60*	-2	-5	4
COCCn1ccc2c(OCC(=O)NCc3ccc(C)cc3)cccc2c1=O	-17	4	-6	2	-8	nt
CCOC(=O)CNc1nc(Cl)nc(Nc2ccc(C)cc2)n1	-11	-5	-12	-18	-5	70*
Clc1ccccc1N1CCN(Cc2c[nH]c3ccccc23)CC1	15	50	74*	1	7	nt
O=C(COc1cccnc1[N+](=O)[O-])N1CCN(S(=O)(=O)c2ccc3ccccc3c2)CC1	-1	-7	39	14*	18	34
O=[N+]([O-])c1ccc(-c2nc3ccc([N+](=O)[O-])cc3[nH]2)cc1	25	?	33	-2	28	50
CCC(C(=O)OCC(=O)NC(=O)c1ccccc1OC)c1ccccc1 (configuration not stated)	0	-1	-4	nt	-23	nt
O=C(Nc1cccc(Cl)c1)Nc1ccc(Br)cc1F	nt	nt	?	21*	-12	91*
COc1cc(/C=C(\C#N)c2nc3ccccc3s2)ccc1OCC(=O)Nc1ccccc1	?	1	nt	4	-5	50
CCCOP(=O)(OCCC)c1c([N+](=O)[O-])cc(C(F)(F)F)cc1[N+](=O)[O-]	9	1	-10	11*	0	45
Nc1ccc(CSc2ccc(Cl)cc2)cc1	3	-8	5	0	11	18
NC(=O)COC(=O)CC1CC2CCC1C2 (configuration not stated)	6	2	-5	-1	16	18
